Assay results from ChEMBL document CHEMBL3608246, “Novel benzidine and diaminofluorene prolinamide derivatives as potent hepatitis C virus NS5A inhibitors” (Eur J Med Chem, 2015).
Calls of active or inactive are those of the source. The rule behind the calls is not given here.

Experiments:
[1] = system: Salmonella typhimurium; test: Genotoxicity in Salmonella typhimurium TA98 assessed as induction of revertant colonies at 1 ug/plate in absence of S9 mix by Ames test relative untreated control; type: toxicity, organism-based; conditions: salmonella enterica subsp. enterica serovar typhimurium
[2] = Half life in Sprague-Dawley rat at 10 mg/kg, po by LC/MS/MS method; type: ADME, organism-based; conditions: in vivo
Summary of the method: (§1)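 Sprague-Dawley rats, 2 male and 1 female per compound per route, parallel design. Vehicle 5% DMSO, 10% solutol, 85% HPBCD; IV 5 mg/kg bolus via tail vein, oral 10 mg/kg. Blood into K2-EDTA tubes at several time points, centrifuged, plasma analysed by LC/MS/MS; non-compartmental analysis.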

[3] = target: Cytochrome P450 3A4 (Homo sapiens, UniProt P08684); test: Inhibition of human CYP3A4 by luminometry; type: ADME
Chain of Cytochrome P450 3A4 (P08684 whole entry): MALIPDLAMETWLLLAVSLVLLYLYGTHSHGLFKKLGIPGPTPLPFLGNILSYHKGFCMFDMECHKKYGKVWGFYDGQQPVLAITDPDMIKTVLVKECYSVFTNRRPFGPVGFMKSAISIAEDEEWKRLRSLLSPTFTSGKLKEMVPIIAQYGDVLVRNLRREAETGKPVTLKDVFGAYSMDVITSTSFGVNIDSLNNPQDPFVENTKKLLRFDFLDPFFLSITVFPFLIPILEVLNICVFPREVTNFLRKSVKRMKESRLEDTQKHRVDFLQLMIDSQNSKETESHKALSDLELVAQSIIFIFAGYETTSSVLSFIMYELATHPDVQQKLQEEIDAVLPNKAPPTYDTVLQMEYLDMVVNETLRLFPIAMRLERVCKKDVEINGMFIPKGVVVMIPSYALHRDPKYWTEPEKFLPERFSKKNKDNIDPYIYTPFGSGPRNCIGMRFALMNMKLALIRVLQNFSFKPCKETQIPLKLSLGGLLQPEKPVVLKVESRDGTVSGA
Summary of the method: (§2)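 Human CYP1A2, 2C9, 2C19, 2D6 and 3A4 inhibition by P450-Glo luminescent assay per kit protocol; compounds at 100, 50, 10, 5, 1, 0.1 and 0.01 µM; luminometer read-out.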

[4] = Half life in Sprague-Dawley rat at 5 mg/kg, iv by LC/MS/MS method; type: ADME, organism-based; conditions: in vivo; summary of the method: as §1
[5] = target: Cytochrome P450 2C9 (Homo sapiens, UniProt P11712); test: Inhibition of human CYP2C9 by luminometry; type: ADME; summary of the method: as §2
Chain of Cytochrome P450 2C9 (P11712 whole entry): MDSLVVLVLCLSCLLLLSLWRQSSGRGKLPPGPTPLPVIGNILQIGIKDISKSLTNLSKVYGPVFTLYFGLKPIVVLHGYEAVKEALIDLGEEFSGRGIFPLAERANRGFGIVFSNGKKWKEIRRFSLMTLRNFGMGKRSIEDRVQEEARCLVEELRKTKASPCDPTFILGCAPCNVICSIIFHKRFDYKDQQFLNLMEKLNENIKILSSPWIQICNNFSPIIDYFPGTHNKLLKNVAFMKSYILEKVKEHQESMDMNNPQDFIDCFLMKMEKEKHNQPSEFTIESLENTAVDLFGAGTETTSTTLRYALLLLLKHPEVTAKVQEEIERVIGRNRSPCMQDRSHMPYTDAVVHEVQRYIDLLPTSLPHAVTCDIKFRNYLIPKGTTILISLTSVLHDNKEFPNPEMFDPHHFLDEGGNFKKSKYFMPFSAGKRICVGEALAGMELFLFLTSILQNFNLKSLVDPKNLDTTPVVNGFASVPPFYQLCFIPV

[6] = target: hERG (KCNH2) (Homo sapiens, UniProt Q12809); test: Inhibition of human ERG at 10 uM by fluorescence polarization assay based ligand binding assay
Chain of hERG (KCNH2) (Q12809 whole entry): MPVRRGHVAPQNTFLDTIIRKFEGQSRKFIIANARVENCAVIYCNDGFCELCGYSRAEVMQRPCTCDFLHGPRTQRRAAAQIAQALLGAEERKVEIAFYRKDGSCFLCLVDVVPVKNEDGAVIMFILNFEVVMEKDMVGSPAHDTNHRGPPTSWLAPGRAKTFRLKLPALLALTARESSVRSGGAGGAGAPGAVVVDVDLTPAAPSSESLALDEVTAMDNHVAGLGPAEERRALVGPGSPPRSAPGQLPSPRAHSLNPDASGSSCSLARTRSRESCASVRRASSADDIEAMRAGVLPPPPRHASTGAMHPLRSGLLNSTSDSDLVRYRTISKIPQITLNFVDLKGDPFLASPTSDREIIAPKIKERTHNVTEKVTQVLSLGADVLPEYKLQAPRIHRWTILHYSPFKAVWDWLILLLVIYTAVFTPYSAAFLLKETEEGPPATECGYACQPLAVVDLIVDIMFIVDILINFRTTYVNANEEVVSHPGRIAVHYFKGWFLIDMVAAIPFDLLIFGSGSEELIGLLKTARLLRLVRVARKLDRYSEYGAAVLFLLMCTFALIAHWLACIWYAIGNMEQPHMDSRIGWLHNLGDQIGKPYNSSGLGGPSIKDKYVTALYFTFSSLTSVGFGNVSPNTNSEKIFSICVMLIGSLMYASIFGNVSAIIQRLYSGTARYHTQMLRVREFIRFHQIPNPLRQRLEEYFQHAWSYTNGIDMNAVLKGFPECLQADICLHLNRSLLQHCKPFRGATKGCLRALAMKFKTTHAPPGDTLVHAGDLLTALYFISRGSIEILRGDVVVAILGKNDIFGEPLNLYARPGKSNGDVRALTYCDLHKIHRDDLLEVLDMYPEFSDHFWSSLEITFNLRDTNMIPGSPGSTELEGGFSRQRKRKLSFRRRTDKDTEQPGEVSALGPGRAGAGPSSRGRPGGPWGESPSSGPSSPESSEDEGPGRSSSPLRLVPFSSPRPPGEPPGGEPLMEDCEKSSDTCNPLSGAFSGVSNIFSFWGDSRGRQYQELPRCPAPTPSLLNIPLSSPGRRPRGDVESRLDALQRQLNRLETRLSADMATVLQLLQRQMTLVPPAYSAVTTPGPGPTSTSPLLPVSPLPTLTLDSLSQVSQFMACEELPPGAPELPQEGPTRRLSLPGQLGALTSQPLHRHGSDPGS

[7] = target: Cytochrome P450 2D6 (Homo sapiens, UniProt P10635); test: Inhibition of human CYP2D6 by luminometry; type: ADME; summary of the method: as §2
Chain of Cytochrome P450 2D6 (P10635 whole entry): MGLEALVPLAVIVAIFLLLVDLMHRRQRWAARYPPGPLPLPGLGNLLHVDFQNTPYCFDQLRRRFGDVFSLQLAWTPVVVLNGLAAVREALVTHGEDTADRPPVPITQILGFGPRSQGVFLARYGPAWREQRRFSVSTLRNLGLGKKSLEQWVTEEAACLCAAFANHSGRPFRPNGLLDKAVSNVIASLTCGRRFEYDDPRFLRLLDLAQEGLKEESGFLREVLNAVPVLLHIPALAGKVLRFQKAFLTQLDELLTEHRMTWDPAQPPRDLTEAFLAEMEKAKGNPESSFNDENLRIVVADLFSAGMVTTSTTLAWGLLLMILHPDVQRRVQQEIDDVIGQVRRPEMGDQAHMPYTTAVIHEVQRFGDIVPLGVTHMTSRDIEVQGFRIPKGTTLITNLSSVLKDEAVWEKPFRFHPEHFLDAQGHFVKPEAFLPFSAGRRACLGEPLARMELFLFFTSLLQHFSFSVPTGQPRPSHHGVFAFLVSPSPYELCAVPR

[8] = system: Hepatitis C virus; test: Antiviral activity against HCV genotype 2a JFH5a infected in human Huh7.5.1 cells transfected with JFH5a-Rluc-ad34 assessed as reduction in virus proliferation by luciferase reporter gene assay; type: functional, cell-based, Hepacivirus hominis, Huh-7
[9] = Stability in human liver microsomes assessed as compound remaining at 1 uM after 0.5 hrs by LC-MS/MS method; type: ADME; conditions: read-out: Stability
Summary of the method: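 Pooled human liver microsomal fraction with β-NADPH, compound at 1 µM, incubated over 30 min; remaining compound in supernatant quantified by LC-MS/MS.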

[10] = Cytotoxicity against human Huh7.5.1 cells; type: cell-based, Huh-7
[11] = system: Hepatitis C virus; test: Antiviral activity against HCV genotype 1b NK/R2AN infected in human Huh7.5.1 cells assessed as reduction in virus replication by luciferase reporter gene assay; type: functional, organism-based, Hepacivirus hominis, subtype 1b NK/R2AN, Huh-7
[12] = target: T1, Cytochrome P450 1A2 (Homo sapiens, UniProt P05177); test: Inhibition of human CYP1A2 by luminometry; type: ADME; summary of the method: as §2
T1 sequence (P05177 whole entry): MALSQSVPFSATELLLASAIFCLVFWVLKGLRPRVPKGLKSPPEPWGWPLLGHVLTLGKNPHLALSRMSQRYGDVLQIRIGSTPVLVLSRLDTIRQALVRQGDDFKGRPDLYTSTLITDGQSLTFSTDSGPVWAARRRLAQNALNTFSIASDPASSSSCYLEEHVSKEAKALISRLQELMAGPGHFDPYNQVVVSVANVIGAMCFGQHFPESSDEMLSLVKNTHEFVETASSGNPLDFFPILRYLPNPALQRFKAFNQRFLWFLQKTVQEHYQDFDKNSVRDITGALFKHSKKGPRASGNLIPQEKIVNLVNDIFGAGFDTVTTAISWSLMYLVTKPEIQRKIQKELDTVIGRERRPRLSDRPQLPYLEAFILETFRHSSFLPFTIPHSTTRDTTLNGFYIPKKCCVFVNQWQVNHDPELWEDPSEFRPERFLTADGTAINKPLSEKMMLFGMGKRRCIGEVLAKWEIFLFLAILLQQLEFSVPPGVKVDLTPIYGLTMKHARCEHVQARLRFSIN

[13] = target: Cytochrome P450 2C19 (Homo sapiens, UniProt P33261); test: Inhibition of human CYP2C19 by luminometry; type: ADME; summary of the method: as §2
Chain of Cytochrome P450 2C19 (P33261 whole entry): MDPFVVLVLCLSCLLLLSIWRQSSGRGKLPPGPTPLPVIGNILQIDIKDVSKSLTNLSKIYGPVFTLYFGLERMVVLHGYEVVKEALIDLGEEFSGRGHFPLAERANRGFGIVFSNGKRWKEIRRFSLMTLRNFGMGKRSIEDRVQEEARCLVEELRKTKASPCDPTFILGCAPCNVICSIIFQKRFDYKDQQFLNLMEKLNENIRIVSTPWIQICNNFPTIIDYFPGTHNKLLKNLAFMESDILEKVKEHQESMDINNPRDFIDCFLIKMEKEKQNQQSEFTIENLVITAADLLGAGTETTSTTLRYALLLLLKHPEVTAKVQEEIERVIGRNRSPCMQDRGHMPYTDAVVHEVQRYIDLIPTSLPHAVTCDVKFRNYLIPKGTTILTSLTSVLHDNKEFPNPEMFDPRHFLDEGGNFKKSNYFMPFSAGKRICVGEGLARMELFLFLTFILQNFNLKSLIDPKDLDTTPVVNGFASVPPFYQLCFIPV

[14] = Oral bioavailability in Sprague-Dawley rat at 10 mg/kg by LC/MS/MS method; type: ADME, organism-based; conditions: in vivo; summary of the method: as §1
[15] = Stability in rat plasma assessed as compound remaining t 100 uM after 0.5 hrs by LC-MS/MS method; type: ADME, cell-free; conditions: read-out: Stability
Summary of the method: (§3)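 Rat plasma pre-warmed 5 min at 37 °C, mixed with test compound from 100 µM stock (3 into 297 parts), incubated at 37 °C; sampled at 0, 15, 30, 60, 120 min, acetonitrile-precipitated, centrifuged 10 min, supernatant analysed by LC-MS/MS.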

[16] = Stability in rat plasma assessed as compound remaining at 100 uM after 1 hr by LC-MS/MS method; type: ADME, cell-free; conditions: read-out: Stability; summary of the method: as §3
[17] = Stability in rat plasma assessed as compound remaining at 100 uM after 2 hrs by LC-MS/MS method; type: ADME, cell-free; conditions: read-out: Stability; summary of the method: as §3
[18] = system: Hepatitis C virus; test: Antiviral activity against HCV genotype 1b NK/R2AN infected in human Huh7.5.1 cells expressing NS5A Y93H mutant assessed as reduction in virus replication at 100 pM to 1 uM by luciferase reporter gene assay; type: functional, organism-based; conditions: Hepacivirus hominis, subtype 1b NK/R2AN, Huh-7
Summary of the method: (§4)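 Daclatasvir-resistant NS5A mutant RNAs were transcribed in vitro and electroporated into Huh7.5.1 cells grown in 12-well plates. At 4 h post-transfection, medium was replaced with DMEM containing serially diluted compounds. Cells were harvested 3 days later and Renilla luciferase activity was measured and normalized to mock-treated cells.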

[19] = system: Hepatitis C virus; test: Antiviral activity against HCV genotype 1b NK/R2AN infected in human Huh7.5.1 cells expressing NS5A L31V mutant assessed as reduction in virus replication at 100 pM to 1 uM by luciferase reporter gene assay; type: functional, organism-based; conditions: Hepacivirus hominis, subtype 1b NK/R2AN, Huh-7; summary of the method: as §4
[20] = system: Hepatitis C virus; test: Antiviral activity against HCV genotype 1b NK/R2AN infected in human Huh7.5.1 cells assessed as reduction in virus replication in presence of 123 nM NS5B polymerase inhibitor sofosbuvir by luciferase reporter gene assay; type: functional, organism-based; conditions: Hepacivirus hominis; subtype 1b NK/R2AN; Huh-7
[21] = Hepatitis C virus, genotype 2a JFH5a, Huh-7
[22] = Hepatitis C virus, subtype 1b NK/R2AN, Huh-7

SMILES | half-life [2] | EC50 [3] | half-life [4] | EC50 [5] | EC50 [7] | remaining at 0.5 h, 1 µM [9] | EC50 [11, 22] | EC50 [12] | EC50 [13] | bioavailability [14] | remaining at 0.5 h, 100 µM [15] | remaining at 1 h, 100 µM [16] | remaining at 2 h, 100 µM [17] | inhibition at 10 µM [6] | EC50 [8, 21] | CC50 [10] | further results
O=[N+]([O-])c1ccc2c(c1)Cc1ccccc1-2 [2-NITROFLUORENE] |  |  |  |  |  |  |  |  |  |  |  |  |  |  |  |  | fold change (FC) [1]: 10.2
COC(=O)N[C@@H](C(=O)N1CCC[C@H]1C(=O)Nc1ccc(-c2ccc(NC(=O)[C@@H]3CCCN3C(=O)[C@H](NC(=O)OC)c3ccccc3)cc2C(F)(F)F)c(C(F)(F)F)c1)c1ccccc1 (stereo in doubt; form 1) [listing 1 of 2 here] | 3.8 h | 4640 nM | 2.9 h | 660 nM | > 100000 nM | 79% |  | 78800 nM | 4640 nM | 11.7% | 93% | 99% | 99% | 7.98% |  |  | EC50 ([8]; huh-7): 0.025 nM; EC50 ([11]; huh-7): 0.0025 nM
COC(=O)N[C@H](C(=O)N1CCC[C@H]1c1ncc(-c2ccc(-c3ccc(-c4cnc([C@@H]5CCCN5C(=O)[C@@H](NC(=O)OC)C(C)C)[nH]4)cc3)cc2)[nH]1)C(C)C |  |  |  |  |  |  |  |  |  |  |  |  |  |  |  |  | inhibition [18]: Active; inhibition [19]: Active
COC(=O)N[C@@H](C(=O)N1CCC[C@H]1C(=O)Nc1ccc(-c2ccc(NC(=O)[C@@H]3CCCN3C(=O)[C@H](NC(=O)OC)c3ccccc3)cc2C(F)(F)F)c(C(F)(F)F)c1)c1ccccc1 (stereo in doubt; form 1) [listing 2 of 2 here] |  |  |  |  |  |  |  |  |  |  |  |  |  |  |  |  | Activity [20]: Active

Continued, in another order:

half-life [2] | EC50 [3] | half-life [4] | EC50 [5] | EC50 [7] | remaining at 0.5 h, 1 µM [9] | EC50 [11, 22] | EC50 [12] | EC50 [13] | bioavailability [14] | remaining at 0.5 h, 100 µM [15] | remaining at 1 h, 100 µM [16] | remaining at 2 h, 100 µM [17] | SMILES | inhibition at 10 µM [6] | EC50 [8, 21] | CC50 [10] | further results
4.45 h | 1030 nM | 1.62 h | 269 nM | > 100000 nM | 95% | 0.004 nM | > 100000 nM | 2940 nM | 13.8% |  |  |  | COC(=O)N[C@@H](C(=O)N1CCC[C@H]1C(=O)Nc1ccc2c(c1)C(C)(C)c1cc(NC(=O)[C@@H]3CCCN3C(=O)[C@H](NC(=O)OC)c3ccccc3)ccc1-2)c1ccccc1 | 25.7% | 0.02 nM | > 25000 nM | 
6.37 h | 3990 nM | 1.55 h | 116 nM | 41200 nM | 96% | 0.007 nM | 23900 nM | 1040 nM | 4.99% | 72% | 75% | 70% | COC(=O)N[C@@H](C(=O)N1CCC[C@H]1C(=O)Nc1ccc(-c2ccc(NC(=O)[C@@H]3CCCN3C(=O)[C@H](NC(=O)OC)c3ccccc3)cc2Cl)c(Cl)c1)c1ccccc1 | 5.8% | 0.01 nM | > 25000 nM | 
2.34 h | 2460 nM | 0.88 h | 87.7 nM | 4940 nM | 97% | 0.005 nM | > 100000 nM | 724 nM | 3.12% | 65% | 61% | 63% | COC(=O)N[C@@H](C(=O)N1CCC[C@H]1C(=O)Nc1ccc(-c2ccc(NC(=O)[C@@H]3CCCN3C(=O)[C@H](NC(=O)OC)c3ccccc3)cc2F)c(F)c1)c1ccccc1 | < 1% | 0.16 nM | > 25000 nM | 
